Results reported in ChEMBL document CHEMBL1133692, “Modeling of the inhibition of retroviral integrases by styrylquinoline derivatives” (J Med Chem, 2000).
pIC50: −log10 of the molar value.

Biological target: Human immunodeficiency virus type 1 integrase (Human immunodeficiency virus 1, UniProt Q7ZJM1)
Assay: Inhibition of human immunodeficiency virus-1 (HIV-1) integrase.
In short: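 Disintegration assay with His-tagged HIV-1 integrase catalytic core, expressed in E. coli BL21(DE3) and Ni-NTA purified. Substrate was 0.5 pmol of 5′-32P-labelled, self-annealed DHIV oligonucleotide, reacted with 2 pmol core in Tris buffer pH 7.2 for 1 h at 37 °C. Products were resolved on 15% denaturing polyacrylamide gel and quantified by phosphorimaging. IC50 is the drug concentration halving enzyme activity.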

Chain of Human immunodeficiency virus type 1 integrase (Q7ZJM1 whole entry): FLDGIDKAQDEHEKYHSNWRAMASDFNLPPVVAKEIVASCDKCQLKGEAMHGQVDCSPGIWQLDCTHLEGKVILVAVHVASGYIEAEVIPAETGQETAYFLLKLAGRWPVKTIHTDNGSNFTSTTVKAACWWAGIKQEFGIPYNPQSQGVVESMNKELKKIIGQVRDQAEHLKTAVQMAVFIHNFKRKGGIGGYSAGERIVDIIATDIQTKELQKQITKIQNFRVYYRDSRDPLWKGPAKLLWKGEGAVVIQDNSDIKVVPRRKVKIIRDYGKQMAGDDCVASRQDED

Compound | pIC50
O=C(O)c1ccc2ccc(/C=C/c3ccc(O)cc3O)nc2c1O | 5.60

Biological target: Gag-Pol polyprotein (Rous sarcoma virus (strain Prague C) (RSV-PrC), UniProt P03354)
Assay: Inhibition of rous sarcoma virus (RSV) Integrase.
In short: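 His-tagged RSV integrase catalytic core expressed in E. coli BL21(DE3) (IPTG 1 mM, 3 h, 37 °C) and purified on Ni-NTA. Disintegration assay used 0.5 pmol 5′-32P-labeled annealed DRSV oligonucleotide with 2 pmol core in Tris buffer pH 7.2 for 1 h at 37 °C. Products were resolved on a 15% denaturing polyacrylamide gel and quantified by phosphorimager. IC50 is the concentration halving activity.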

Chain of Gag-Pol polyprotein (P03354 1281-1567 limits assumed): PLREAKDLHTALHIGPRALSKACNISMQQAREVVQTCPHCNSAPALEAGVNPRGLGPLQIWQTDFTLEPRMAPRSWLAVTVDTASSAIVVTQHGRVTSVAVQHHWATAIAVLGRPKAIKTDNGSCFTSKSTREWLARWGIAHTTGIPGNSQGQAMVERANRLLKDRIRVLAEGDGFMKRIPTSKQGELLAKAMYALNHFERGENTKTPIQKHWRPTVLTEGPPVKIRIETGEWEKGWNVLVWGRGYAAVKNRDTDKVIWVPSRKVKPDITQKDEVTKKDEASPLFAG

pIC50 | Compound
< 4.00 | CC(=O)Oc1cccc2ccc(/C=C/c3ccccc3)nc12
5.68 | O=C(O)c1ccc2ccc(/C=C/c3cc(O)c(O)c(O)c3)nc2c1O
5.64 | O=C(O)c1ccc2ccc(/C=C/c3ccc(O)c(O)c3)nc2c1O
4.99 | O=C(O)c1ccc2ccc(/C=C/c3ccccc3)nc2c1O
< 4.00 | Cc1ccc2cccc(OC(=O)/C=C/c3ccc(O)c(O)c3)c2n1
4.68 | O=C(O)c1ccc2ccc(/C=C/c3ccc(O)cc3)nc2c1O
4.19 | Oc1ccc(/C=C/c2ccc3cccc(O)c3n2)cc1O
< 4.00 | Nc1cccc2ccc(/C=C/c3ccc(O)c(O)c3)nc12
< 4.00 | CC(=O)Oc1ccc(/C=C/c2ccc3cccc(OC(C)=O)c3n2)cc1OC(C)=O
4.42 | N#Cc1ccc2ccc(/C=C/c3ccc(O)c(O)c3)nc2c1O
5.13 | O=C(O)c1cc(/C=C/c2ccc3ccc(C(=O)O)c(O)c3n2)ccc1O
< 4.00 | Oc1cccc2ccc(/C=C/c3ccccc3)nc12
< 4.00 | O=[N+]([O-])c1cccc2ccc(/C=C/c3ccc(O)c(O)c3)nc12

Compound | pIC50
O=C(O)c1ccc2ccc(/C=C/c3ccc(O)cc3O)nc2c1O | 4.42
